Experimental data: ChEMBL document CHEMBL4651341, “The discovery of a novel series of compounds with single-dose efficacy against juvenile and adult Schistosoma species” (PLoS Negl Trop Dis, 2021)
Converted amounts (≈) assume the structure as drawn.

Columns and labels:
Schistosoma mansoni [1] = experiment: Concentration required to kill 50% of 42 day old worms 5 days after drug treatment.; assay type: functional, organism-based; conditions: Puerto Rican, 120 h
Procedure, shortened: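 Adult S. mansoni were perfused from CD1 mice 6 weeks post-infection and washed. They were cultured 3 pairs per well in 1 mL DMEM with 2 mM glutamine, penicillin/streptomycin and 10% FCS […] at 37 °C, 5% CO2. Viability of individual worms was scored on day 5 (120 h).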

Schistosoma mansoni [2] = experiment: Concentration required to kill 50% of 21 day old worms 5 days after drug treatment.; assay type: functional, organism-based; conditions: Puerto Rican, 120 h
Procedure, shortened: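 Juvenile S. mansoni (Puerto Rican strain) were perfused from CD1 mice 3 weeks post-infection and washed. They were cultured 6–8 per well in 200 µL DMEM with 2 mM glutamine, penicillin/streptomycin and 10% FCS at 37 °C, 5% CO2. Viability of individual worms was scored on day 5 after dosing (120 h).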

[3] = Percentage of parent compound remaining after incubation for 90 minutes with cyropreserved mouse hepatocytes at a concentration of 1uM compound and […], determined by LCMS; assay type: ADME, tissue-based, Hepatocyte; conditions: cryopreserved mouse hepatocytes, read-out: Stability
Procedure, shortened: (§1)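 Compound was incubated at 1 µM final (2 µM working solution mixed 1:1 with hepatocyte suspension) in supplemented KHB pH 7.4. Conditions: 37 °C, 5% CO2, gentle mixing, duplicates. Reaction quenched with ice-cold acetonitrile containing standard; analysed by LC-MS/MS. % remaining = AUC at t / AUC at T0.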

[4] = Concentration required to kill 50% HepG2 cells as detected by MTT staining; assay type: toxicity, cell-based; conditions: homo sapiens, read-out: TC50 (the source's name)
[5] = Percentage of parent compound remaining after incubation for 90 minutes with cyropreserved human hepatocytes at a concentration of 1uM compound and 1 million cells/uL, determined by LCMS/MS; assay type: ADME, tissue-based, Hepatocyte; conditions: cryopreserved human hepatocytes, read-out: Stability; procedure, shortened: as §1
[6] = Plasma protein binding determined at 10uM by LC-MS/MS.; assay type: ADME, cell-free; conditions: mouse
Procedure, shortened: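 Equilibrium dialysis of plasma spiked at 10 µM (0.1% DMSO) against PBS pH 7.4, 6 h at 37 °C, duplicates. Both chambers analysed by LC-MS/MS after acetonitrile precipitation. % free = buffer/plasma area ratio; recovery also calculated.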

[7] = Mean observed clearance in Swiss albino male mice at 1 mg/kg per compound (administered iv in a mixture of 5 compounds to 3 mice) assessed by LCMS/MS.; assay type: ADME, organism-based; conditions: male, Swiss albino, mouse, in vivo, read-out: Clearance (converted)
Procedure, shortened: (§2)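 Male Swiss albino mice (~30 g), 3 per experiment, mostly dosed as mixtures of 5 compounds iv via the lateral tail vein. Vehicle: 10% DMSO/90% 50 mM Na2HPO4 with 0.5% Tween-80. Blood sampled at 5, 15, 30 min and 1, 2, 4, 8, 24 h. Plasma stored at −20 °C and quantified by LC-MS after acetonitrile precipitation.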

[8] = Percentage of parent compound remaining after incubation for 30 minutes with cyropreserved mouse hepatocytes at a concentration of 1uM compound and […], determined by LCMS; assay type: ADME, tissue-based, Hepatocyte; conditions: cryopreserved mouse hepatocytes, read-out: Stability; procedure, shortened: as §1
[9] = Solubility at 25 degC of compound (diluted from DMSO) in PBS at pH 7.4 determined after 24h (1h sonication, 22h shaking, 1h sonication) by LCMS/MS; assay type: physicochemical
[10] = Mean volume of distribution at steady state in Swiss albino male mice at 1 mg/kg per compound (administered iv in a mixture of 5 compounds to 3 mice) assessed by LCMS/MS.; assay type: ADME, organism-based; conditions: mouse, in vivo, read-out: Volume
Procedure, shortened: (§3)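 Male Swiss albino mice (~30 g), 3 per experiment, mostly dosed as mixtures of 5 compounds iv via the lateral tail vein. Vehicle: 10% DMSO/90% 50 mM Na2HPO4 with 0.5% Tween-80. Plasma stored at −20 °C and quantified by LC-MS after acetonitrile precipitation.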

[11] = Mean half-life in Swiss albino male mice at 1 mg/kg per compound (administered iv in a mixture of 5 compounds to 3 mice) assessed by LCMS/MS.; assay type: ADME, organism-based; conditions: mouse, in vivo; procedure, shortened: as §3
[12] = Mean AUC inf in Swiss albino male mice at 1 mg/kg per compound (administered iv in a mixture of 5 compounds to 3 mice) assessed by LCMS/MS.; assay type: ADME, organism-based; conditions: male, Swiss albino, mouse, in vivo; procedure, shortened: as §2
[13] = Mean oral bioavailability in Swiss albino male mice at […] per compound (administered in a mixture of 5 compounds to 3 mice) assessed by LCMS/MS.; note: dose 2.5 mg/kg; assay type: ADME, organism-based; conditions: male, Swiss albino, mouse, in vivo, read-out: Bioavailability
[14] = Mean plasma concentration at 4h in Swiss albino male mice at […] per compound (administered orally in a mixture of 5 compounds to 3 mice) assessed by LCMS/MS.; assay type: ADME, organism-based; conditions: mouse, po
[15] = Partition coefficient of compound between n-octanol and PBS (pH7.4); assay type: physicochemical; conditions: octanol/water, pH 7.4
Procedure, shortened: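 Shake-flask method using octanol and PBS pH 7.4, each pre-saturated with the other. Compound was shaken 2 h at 850 rpm, 25 °C, then the phases were separated by centrifugation and both layers diluted and analysed by LC-MS/MS. LogD = log(octanol AUC × relative dilution / buffer AUC).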

[16] = Mean plasma concentration at 24h in Swiss albino male mice at […] per compound (administered orally in a mixture of 5 compounds to 3 mice) assessed by LCMS/MS.; assay type: ADME, organism-based; conditions: mouse, po
[17] = Mean time to peak plasma concentration in Swiss albino male mice at […] per compound (administered orally in a mixture of 5 compounds to 3 mice) assessed by LCMS/MS.; assay type: ADME, organism-based; conditions: mouse, po
[18] = Concentration required to kill 50% MRC-5 cells as detected by Alamar blue staining; assay type: toxicity, cell-based, MRC5; conditions: homo sapiens, read-out: TC50 (the source's name)
[19] = Concentration of drug in plasma at 4h following oral drug adminstration at given dose. Determined by LCMS/MS; assay type: ADME, organism-based; conditions: CD1, mouse
Procedure, shortened: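 Plasma sampled from the mice of the efficacy experiments, each animal sampled once: one animal per group at 1, 4 and 8 h, two per group at 24 h. Plasma prepared by acetonitrile protein precipitation and analysed by LC-MS against a 10-point calibration line spiked in blank matrix, with QCs at three or more levels.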

Compound | EC50 (Schistosoma mansoni [1]) [µM] | EC50 (Schistosoma mansoni [2]) [µM] | remaining at 1.5 h, 1 µM [3] [%] | CC50 [4] [µM] | remaining at 1.5 h, 1 µM [5] [%] | Binding [6] [%] | clearance [7] [mL/min/kg] | remaining at 0.5 h, 1 µM [8] [%] | solubility kinetic at 24 h [9] [µM] | Vd [10] [L/kg] | half-life [11] [h] | AUC(0-inf) [12] [ng·h/mL] | bioavailability [13] [%] | concentration at 4 h [14] [ng/mL] | Lipophilicity [15] | concentration at 24 h [16] [ng/mL] | Tmax [17] [h] | CC50 [18] [µM] | concentration at 4 h [19] [ng/mL]
CCc1nc2cnc(-c3ccc(F)c(C(C)C)c3)cn2c1-c1ccc2[nH]ncc2c1F | 0.0039 | 0.0054 | 59.3 | 11.3 | 37.8 | – | – | – | – | – | – | – | – | – | – | – | – | – | –
Oc1cc(F)c(-c2cnc3cnc(-c4cccc(C(F)(F)F)c4)cn23)c(F)c1 | 2.38 | 2.65 | – | 23.1 | – | 99.595 | 9.63 | 74.1 | 2.88 (≈ 1.13 µg/mL) | 0.918 | 2.95 | 870 | 41.7 | 171 | 3.12 = | 0.1 | 0.25 | 8.13 | –
CC(C)c1cc(-c2cn3c(-c4ccc5[nH]ncc5c4F)c(C4CCC4)nc3cn2)ccc1F | 0.0073 | 0.0043 | 52.1 | 10.9 | 25.3 | – | – | – | 1.35 (≈ 0.599 µg/mL) | – | – | – | – | – | – | – | – | – | –
Fc1ccc(-c2cn3c(-c4ccc5[nH]ncc5c4F)c(C4CCC4)nc3cn2)cc1C(F)(F)F | 0.0368 | 0.036 | 73.4 | – | 73.6 | – | – | – | – | – | – | – | – | – | – | – | – | – | –
Cc1nc2cnc(-c3ccc(F)c(C(F)(F)F)c3)cn2c1-c1ccc(O)cc1F | < 0.78 | < 0.641 | – | > 11.1 | – | 99.805 | 48.5 | 64.1 | 1.54 (≈ 0.624 µg/mL) | 2.98 | 2.28 | 172 | 13.5 | 7.79 | 3.39 = | 0.1 | 0.25 | 15.8 | –
CC(C)c1cc(-c2cn3c(-c4ccc5[nH]ncc5c4F)c(C(C)C)nc3cn2)ccc1F | 0.00398 | 0.00496 | 46.2 | 11 | 37.7 | – | 15 | – | 0.784 (≈ 0.338 µg/mL) | 4.48 | 5.69 | 558 | 64 | 119 | – | 4.17 | 0.5 | – | –
CC(C)c1nc2cnc(-c3ccc(F)c(C(F)(F)F)c3)cn2c1-c1ccc2[nH]ncc2c1F | – | – | – | 12 | – | – | – | – | – | – | – | – | – | 318 | 4.19 = | – | 1 | – | 1150
CC(C)c1nc2cnc(-c3cccc(C(F)(F)F)c3)cn2c1-c1ccc(O)cc1F | < 0.122 | 0.0792 | – | 9 | – | 99.945 | – | 54.4 | 6.8 (≈ 2.82 µg/mL) | – | – | – | – | – | 4.82 = | – | – | 14.5 | –
CC(C)c1cc(-c2cn3c(-c4ccc5[nH]ncc5c4F)c(C(F)(F)F)nc3cn2)ccc1F | – | < 0.00267 | – | > 17 | – | – | – | – | – | – | – | – | – | 52.3 | – | – | 0.417 | – | 1250
Fc1c(-c2c(C(F)(F)F)nc3cnc(-c4cccc(C(F)(F)C(F)(F)F)c4)cn23)ccc2[nH]ncc12 | – | – | – | 10.9 | – | – | 1.43 | – | – | – | – | – | – | 655 | 4.5 = | – | – | – | 1100
Oc1cc(F)c(-c2c(C3CC3)nc3cnc(-c4ccc(F)c(S(F)(F)(F)(F)F)c4)cn23)c(F)c1 | 0.00578 | 0.0104 | 84.9 | 10.1 | 40.2 | – | – | – | 41.1 (≈ 20.9 µg/mL) | – | – | – | – | – | – | – | – | – | –
Fc1c(-c2c(C(F)(F)F)nc3cnc(-c4cccc(OC(F)(F)F)c4)cn23)ccc2[nH]ncc12 | 0.0206 | 0.0234 | 88.7 | 9.71 | 54 | – | 19.3 | – | – | 5.68 | 5.8 | 433 | 114 | 182 | – | 8.87 | 0.667 | – | –
CC(C)c1nc2cnc(-c3ccc(F)c(C(F)(F)F)c3)cn2c1-c1c(F)cc(O)cc1F | < 0.0462 | – | – | 7.13 | – | – | 18 | – | – | – | – | 466 | – | – | – | – | 0.25 | – | 4140
CC(C)c1cc(-c2cn3c(-c4ccc5[nH]ncc5c4F)c(C4CC4)nc3cn2)ccc1F | – | – | – | 15.8 | – | – | – | – | – | – | 6.18 | 530 | 149 | 295 | 6.53 = | – | 1.33 | – | 104
Fc1ccc(-c2cn3c(-c4ccc5[nH]ncc5c4F)c(C4CC4)nc3cn2)cc1S(F)(F)(F)(F)F | 0.0173 | 0.0295 | 88.6 | 14.8 | 101 | – | – | – | 0.823 (≈ 0.423 µg/mL) | – | – | – | – | – | – | – | – | – | –
